Experiments:
Rattus norvegicus [1] = assay: Antiinflammatory activity in albino rat assessed as inhibition of carrageenan-induced paw edema at 100 mg/kg, po administered 30 mins prior to challenge measured after 1 hr relative to untreated control; type: functional
Procedure, shortened: (§1)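 Adult male albino rats (120–140 g), groups of four, fasted 24 h with water allowed. Test compound suspended in 0.5% w/v CMC in water, given orally at 100 mg/kg; controls received CMC alone. After 30 min, 0.1 mL of 1% carrageenan in saline injected subplantar into right hind paw, saline into left. Paw thickness measured by caliper; % inhibition = [(VR−VL)control − (VR−VL)treated]/(VR−VL)control ×100; one-way ANOVA versus control.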

Rattus norvegicus [2] = assay: Antiinflammatory activity in albino rat assessed as inhibition of carrageenan-induced paw edema at 100 mg/kg, po administered 30 mins prior to challenge measured after 2 hrs relative to untreated control; type: functional; procedure, shortened: as §1
[3] = Induction of nitric oxide release at 0.1 mM after 5 hrs in phosphate buffer at pH 7.4 by Griess assay; type: physicochemical; conditions: pH 7.4, 5 h, 100 µM
Procedure, shortened: (§2)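 Compound at a final 10^-4 M with 0.5 mM N-acetylcysteine in phosphate buffer pH 7.4 at 37 °C. Reaction mixture treated with Griess reagent (sulfanilamide, N-naphthylethylenediamine, phosphoric acid), 10 min at room temperature, absorbance read at 546 nm. Sodium nitrite standards (10–80 nmol/mL) used for calibration. NO reported as mol/mol, n = 4 reaction mixtures.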

[4] = Induction of nitric oxide release at 0.1 mM in 0.1 N HCl buffer at pH 1.0 by Griess assay; type: physicochemical; conditions: pH 1, 100 µM
Procedure, shortened: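 Griess procedure as at neutral pH, but in 0.1 N HCl pH 1 in place of phosphate buffer. Compound at a final 10^-4 M with N-acetylcysteine, 37 °C. Absorbance read at 546 nm against sodium nitrite standards (10–80 nmol/mL). Release expressed relative to a theoretical 1 mol NO/mol compound.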

[5] = Induction of nitric oxide release at 0.1 mM after 1 hr in phosphate buffer at pH 7.4 by Griess assay; type: physicochemical; conditions: pH 7.4, 1 h, 100 µM; procedure, shortened: as §2
[6] = Induction of nitric oxide release at 0.1 mM after 3 hrs in phosphate buffer at pH 7.4 by Griess assay; type: physicochemical; conditions: pH 7.4, 3 h, 100 µM; procedure, shortened: as §2
Rattus norvegicus [7] = assay: Gastric toxicity in albino rat assessed as loss of mucosal membrane at the area of ulceration at 100 mg/kg, po after 5 hrs by hematoxylin and eosin staining; type: organism-based; set-up: dose 100 mg/kg, route oral; conditions: in vivo
Procedure, shortened: (§3)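 Stomach sections from control and treated rats were dewaxed and hydrated through graded alcohols. They were stained with haematoxylin 5–7 min, differentiated 5–10 s in 1% HCl in 70% alcohol, then stained with 1% eosin for 10 min. Mucosa of the fundic stomach was examined by light microscopy.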

[8] = Induction of nitric oxide release at 0.1 mM after 2 hrs in phosphate buffer at pH 7.4 by Griess assay; type: physicochemical; conditions: pH 7.4, 2 h, 100 µM; procedure, shortened: as §2
Rattus norvegicus [9] = assay: Antiinflammatory activity in albino rat assessed as inhibition of carrageenan-induced paw edema at 100 mg/kg, po administered 30 mins prior to challenge measured after 3 hrs relative to indomethacin; type: functional; set-up: scale not given: the % may be the effect or the level left
Procedure, shortened: (§4)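 Carrageenan paw edema in male albino rats (120–140 g, n = 4, fasted 24 h), compound 100 mg/kg po in 0.5% CMC 30 min before subplantar 1% carrageenan (0.1 mL). Percent edema inhibition at the stated hour from right minus left paw thickness versus the CMC control, then expressed as a percentage of the indomethacin (100 mg/kg) response at the same time.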

Rattus norvegicus [10] = assay: Gastric toxicity in albino rat assessed as ulcer index at 100 mg/kg, po after 5 hrs; type: organism-based; set-up: dose 100 mg/kg, route oral; conditions: in vivo
Procedure, shortened: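 Rats dosed orally at 100 mg/kg in 0.5% CMC (n = 4). Stomach lesions counted and graded by area: level I <1 mm², II 1–3 mm², III >3 mm². Ulcer index = 1×(level I count) + 2×(level II) + 3×(level III). Mean ± SEM; one-way ANOVA versus control.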

Rattus norvegicus [11] = assay: Antiinflammatory activity in albino rat assessed as inhibition of carrageenan-induced paw edema at 100 mg/kg, po administered 30 mins prior to challenge measured after 5 hrs relative to untreated control; type: functional; procedure, shortened: as §1
Rattus norvegicus [12] = assay: Gastric toxicity in albino rat assessed as structural damage in mucosal membrane at 100 mg/kg, po after 5 hrs by hematoxylin and eosin staining; type: organism-based; set-up: dose 100 mg/kg, route oral; conditions: in vivo; procedure, shortened: as §3
Rattus norvegicus [13] = assay: Antiinflammatory activity in albino rat assessed as inhibition of carrageenan-induced paw edema at 100 mg/kg, po administered 30 mins prior to challenge measured after 3 hrs relative to untreated control; type: functional; procedure, shortened: as §1
Rattus norvegicus [14] = assay: Antiinflammatory activity in albino rat assessed as inhibition of carrageenan-induced paw edema at 100 mg/kg, po administered 30 mins prior to challenge measured after 4 hrs relative to untreated control; type: functional; procedure, shortened: as §1
[15] = Induction of nitric oxide release at 0.1 mM after 6 hrs in phosphate buffer at pH 7.4 by Griess assay; type: physicochemical; conditions: pH 7.4, 6 h, 100 µM; procedure, shortened: as §2
[16] = Induction of nitric oxide release at 0.1 mM after 4 hrs in phosphate buffer at pH 7.4 by Griess assay; type: physicochemical; conditions: pH 7.4, 4 h, 100 µM; procedure, shortened: as §2
Rattus norvegicus [17] = assay: Antiinflammatory activity in albino rat assessed as inhibition of carrageenan-induced paw edema at 100 mg/kg, po administered 30 mins prior to challenge measured after 4 hrs relative to indomethacin; type: functional; set-up: scale not given: the % may be the effect or the level left; procedure, shortened: as §4
Rattus norvegicus [18] = assay: Gastric toxicity in albino rat assessed as capillary inflammatory cells appearance at 100 mg/kg, po after 5 hrs by hematoxylin and eosin staining; type: organism-based; set-up: dose 100 mg/kg, route oral; conditions: in vivo; procedure, shortened: as §3
Rattus norvegicus [19] = assay: Gastric toxicity in albino rat assessed as abnormal morphology of fundic gland at 100 mg/kg, po after 5 hrs by hematoxylin and eosin staining; type: organism-based; set-up: dose 100 mg/kg, route oral; conditions: in vivo; procedure, shortened: as §3
Rattus norvegicus [20] = assay: Gastric toxicity in albino rat assessed as edema at 100 mg/kg, po after 5 hrs by hematoxylin and eosin staining; type: organism-based; set-up: dose 100 mg/kg, route oral; conditions: in vivo; procedure, shortened: as §3
Rattus norvegicus [21] = assay: Gastric toxicity in albino rat assessed as vasodilation of blood capillaries at 100 mg/kg, po after 5 hrs by hematoxylin and eosin staining; type: organism-based; set-up: dose 100 mg/kg, route oral; conditions: in vivo; procedure, shortened: as §3
Rattus norvegicus [22] = assay: Gastric toxicity in albino rat assessed as degeneration of fundic gland at 100 mg/kg, po after 5 hrs by hematoxylin and eosin staining; type: organism-based; set-up: dose 100 mg/kg, route oral; conditions: in vivo; procedure, shortened: as §3
Rattus norvegicus [23] = assay: Gastric toxicity in albino rat assessed as apoptotic glandular epithelial cells appearance at 100 mg/kg, po after 5 hrs by hematoxylin and eosin staining; type: organism-based, Epithelial cell; set-up: dose 100 mg/kg, route oral; conditions: in vivo; procedure, shortened: as §3

Row | Compound | inhibition in vivo at 100 mg/kg (Rattus norvegicus [1]) | inhibition in vivo at 100 mg/kg (Rattus norvegicus [2]) | Activity [3] | Activity [4] | Activity [5] | Activity [6] | Activity [8] | Activity (Rattus norvegicus [9]) | UI (Rattus norvegicus [10]) | inhibition in vivo at 100 mg/kg (Rattus norvegicus [11]) | inhibition in vivo at 100 mg/kg (Rattus norvegicus [13]) | inhibition in vivo at 100 mg/kg (Rattus norvegicus [14]) | Activity [15] | Activity [16] | also measured
1 | CC(O[N+](=O)[O-])C(=O)Nc1ccc(C(=O)/C=C/c2ccc(Cl)cc2)cc1 (configuration not stated) | 45% | 55% | 0.28 mol/mol | Not Active | 0.13 mol/mol | 0.46 mol/mol | 0.16 mol/mol | 80% | 3.5 | 56% | 62% | 61% | 0.16 mol/mol | 0.35 mol/mol | Activity (Rattus norvegicus [7]): Toxic; Activity (Rattus norvegicus [12]): Toxic
2 | O=C(COCc1c(-c2ccccc2)no[n+]1[O-])Nc1ccc(C(=O)/C=C/c2ccc(Cl)cc2)cc1 | 38% | 48% | 1.5 mol/mol | Not Active | 0.55 mol/mol | 1.22 mol/mol | 0.98 mol/mol |  | 1 | 62% | 66% | 75% | 0.87 mol/mol | 1.295 mol/mol | Activity (Rattus norvegicus [17]): 91%; Activity (Rattus norvegicus [18]): Non-toxic; Activity (Rattus norvegicus [12]): Non-toxic
3 | O=C(CO[N+](=O)[O-])Nc1ccc(C(=O)/C=C/c2ccc(Cl)cc2)cc1 | 42% | 57% | 0.75 mol/mol | Not Active | 0.32 mol/mol | 0.54 mol/mol | 0.37 mol/mol | 89% | 2.5 | 60% | 69% | 67% | 0.73 mol/mol | 0.73 mol/mol | Activity (Rattus norvegicus [19]): Non-toxic; Activity (Rattus norvegicus [20]): Non-toxic; Activity (Rattus norvegicus [21]): Non-toxic
4 | O=C(COCc1c(-c2ccccc2)no[n+]1[O-])Nc1ccc(C(=O)/C=C/c2ccc3c(c2)OCO3)cc1 | 34% | 55% | 1.26 mol/mol | Not Active | 0.5 mol/mol | 0.86 mol/mol | 0.71 mol/mol |  | 1.3 | 70% | 62% | 72% | 0.75 mol/mol | 0.89 mol/mol | Activity (Rattus norvegicus [17]): 87%
5 | COc1ccc2c(c1)c(CC(=O)O)c(C)n2C(=O)c1ccc(Cl)cc1 [INDOMETHACIN] | 56% | 70% |  |  |  |  |  |  | 45.5 | 87% | 78% | 83% |  |  | Activity (Rattus norvegicus [7]): Toxic; Activity (Rattus norvegicus [22]): Toxic; Activity (Rattus norvegicus [18]): Toxic; Activity (Rattus norvegicus [23]): Toxic
6 | C/C(=N/O)c1ccc(OCC(=O)Nc2ccc(C(=O)/C=C/c3ccco3)cc2)cc1 | 36% | 44% | 0.14 mol/mol | Not Active | 0.1 mol/mol | 0.12 mol/mol | 0.12 mol/mol | 64% | 4.8 | 42% | 49% | 48% | 0.13 mol/mol | 0.28 mol/mol | 
7 | COc1ccc(/C=C/C(=O)c2ccc(NC(=O)C(C)O[N+](=O)[O-])cc2)cc1 (configuration not stated) | 43% | 46% | 0.15 mol/mol | Not Active | 0.11 mol/mol | 0.37 mol/mol | 0.12 mol/mol | 65% | 8 | 35% | 50% | 43% | 0.14 mol/mol | 0.17 mol/mol | 
8 | O=C(COCc1c(-c2ccccc2)no[n+]1[O-])Nc1ccc(C(=O)/C=C/c2ccco2)cc1 | 30% | 45% | 0.65 mol/mol | Not Active | 0.16 mol/mol | 0.4 mol/mol | 0.23 mol/mol | 76% | 2.5 | 49% | 59% | 58% | 0.54 mol/mol | 0.499 mol/mol | 
9 | CC(O[N+](=O)[O-])C(=O)Nc1ccc(C(=O)/C=C/c2ccc3c(c2)OCO3)cc1 (configuration not stated) | 45% | 40% | 0.15 mol/mol | Not Active | 0.1 mol/mol | 0.4 mol/mol | 0.14 mol/mol | 77% | 4 | 53% | 59% | 54% | 0.12 mol/mol | 0.28 mol/mol | 
10 | COc1ccc(/C=C/C(=O)c2ccc(NC(=O)CO[N+](=O)[O-])cc2)cc1 | 33% | 49% | 0.68 mol/mol | Not Active | 0.27 mol/mol | 0.48 mol/mol | 0.31 mol/mol | 69% | 5.8 | 46% | 53% | 51% | 0.59 mol/mol | 0.66 mol/mol | 
11 | CC(O[N+](=O)[O-])C(=O)Nc1ccc(C(=O)/C=C/c2ccco2)cc1 (configuration not stated) | 41% | 48% | 0.11 mol/mol | Not Active | 0.09 mol/mol | 0.38 mol/mol | 0.11 mol/mol | 69% | 5.7 | 49% | 54% | 49% | 0.09 mol/mol | 0.13 mol/mol | 

— ChEMBL document CHEMBL1926598, “Synthesis, anti-inflammatory activity and ulcerogenic liability of novel nitric oxide donating/chalcone hybrids” (Bioorg Med Chem, 2012)
